Measurements published in ChEMBL document CHEMBL4007505 (J Med Chem, 2017).
Calls of active or inactive are those of the source. The calls are words filed in the database; no cut-off is given here.

How the values were obtained:
[1] = target: Alpha-2B adrenergic receptor (Homo sapiens, UniProt P18089); assay: Displacement of [3H]Rauwolscine from human adrenergic alpha2B receptor
[2] = target: Sodium-dependent noradrenaline transporter (Homo sapiens, UniProt P23975); assay: Enhancing of [3H]mazindol binding to recombinant human NET expressed in HEK293 cell membranes preincubated for 10 mins followed by radioligand addition measured after 90 mins by micro beta scintillation counting analysis
Sequence of Sodium-dependent noradrenaline transporter (P23975 whole entry): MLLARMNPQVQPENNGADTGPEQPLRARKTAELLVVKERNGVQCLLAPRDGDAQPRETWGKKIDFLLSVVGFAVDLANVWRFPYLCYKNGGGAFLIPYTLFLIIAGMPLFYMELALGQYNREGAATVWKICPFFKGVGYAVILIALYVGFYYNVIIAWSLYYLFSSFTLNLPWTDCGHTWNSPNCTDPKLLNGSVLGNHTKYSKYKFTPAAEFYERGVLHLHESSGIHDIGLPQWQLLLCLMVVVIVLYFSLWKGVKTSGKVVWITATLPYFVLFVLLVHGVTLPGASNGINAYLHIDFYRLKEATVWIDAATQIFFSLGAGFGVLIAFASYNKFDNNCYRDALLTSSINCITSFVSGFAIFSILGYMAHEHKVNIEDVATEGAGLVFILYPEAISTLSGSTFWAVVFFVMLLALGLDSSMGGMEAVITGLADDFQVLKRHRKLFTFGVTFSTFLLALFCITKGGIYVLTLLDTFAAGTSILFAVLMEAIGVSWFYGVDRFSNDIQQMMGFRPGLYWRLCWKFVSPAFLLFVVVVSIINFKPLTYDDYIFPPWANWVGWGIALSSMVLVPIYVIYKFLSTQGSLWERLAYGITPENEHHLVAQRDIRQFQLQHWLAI

[3] = target: T1, Alpha-1A adrenergic receptor (Homo sapiens, UniProt P35348); assay: Displacement of [3H]Prazosin from human adrenergic alpha1A receptor
T1 sequence (P35348 whole entry): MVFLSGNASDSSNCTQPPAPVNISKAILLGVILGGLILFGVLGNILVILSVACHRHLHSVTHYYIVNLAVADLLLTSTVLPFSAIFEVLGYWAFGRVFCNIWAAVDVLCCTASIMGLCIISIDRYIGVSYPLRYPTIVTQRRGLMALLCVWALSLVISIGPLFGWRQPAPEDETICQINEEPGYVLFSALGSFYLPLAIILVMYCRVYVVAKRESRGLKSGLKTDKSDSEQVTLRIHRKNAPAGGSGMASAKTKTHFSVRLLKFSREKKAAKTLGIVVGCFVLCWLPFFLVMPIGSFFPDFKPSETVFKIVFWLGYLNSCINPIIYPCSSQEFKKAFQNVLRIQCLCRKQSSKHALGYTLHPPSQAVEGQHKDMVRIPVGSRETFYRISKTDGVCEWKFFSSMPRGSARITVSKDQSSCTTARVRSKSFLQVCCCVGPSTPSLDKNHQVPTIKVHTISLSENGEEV

[4] = target: T2, Sodium-dependent dopamine transporter (Homo sapiens, UniProt Q01959); assay: Enhancing of [125I]RTI-55 binding to recombinant human DAT expressed in HEK293 cell membranes preincubated for 10 mins followed by radioligand addition measured after 90 mins by micro beta scintillation counting analysis; set-up: concentration or dose not given beside the values
T2 sequence (Q01959 whole entry): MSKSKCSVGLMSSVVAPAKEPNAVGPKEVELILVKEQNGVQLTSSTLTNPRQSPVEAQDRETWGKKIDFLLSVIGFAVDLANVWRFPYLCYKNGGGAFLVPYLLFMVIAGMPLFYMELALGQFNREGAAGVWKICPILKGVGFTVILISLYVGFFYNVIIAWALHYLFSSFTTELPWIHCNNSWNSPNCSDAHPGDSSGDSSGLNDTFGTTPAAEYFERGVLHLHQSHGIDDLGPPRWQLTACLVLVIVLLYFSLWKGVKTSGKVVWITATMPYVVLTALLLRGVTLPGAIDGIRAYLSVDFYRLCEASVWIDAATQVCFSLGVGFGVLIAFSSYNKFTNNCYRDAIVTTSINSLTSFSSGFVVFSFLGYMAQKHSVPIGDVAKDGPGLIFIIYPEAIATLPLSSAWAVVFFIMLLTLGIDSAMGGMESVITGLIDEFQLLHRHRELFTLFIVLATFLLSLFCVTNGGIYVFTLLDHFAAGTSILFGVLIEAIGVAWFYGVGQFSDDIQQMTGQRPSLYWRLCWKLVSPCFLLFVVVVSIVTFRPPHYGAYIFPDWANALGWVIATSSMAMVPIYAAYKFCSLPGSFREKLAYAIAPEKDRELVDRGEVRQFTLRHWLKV
How it was run: (§1)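 Membranes of HEK-293 cells stably expressing hDAT, hNET or hSERT. […] Compound preincubated 10 min at room temperature, then [125I]23 (40-80 pM final) or [3H]26 (1-3 nM for DAT and NET, 10-13 nM for SERT) added. Incubated 90 min at room temperature in the dark, then filtered. EC50 or Ki; mean ± SEM.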

[5] = target: T2, Sodium-dependent dopamine transporter; assay: Enhancing of [3H]mazindol binding to recombinant human DAT expressed in HEK293 cell membranes preincubated for 10 mins followed by radioligand addition measured after 90 mins by micro beta scintillation counting analysis; set-up: concentration or dose not given beside the values; how it was run: as §1
[6] = target: T3, Sodium-dependent serotonin transporter (Homo sapiens, UniProt P31645); assay: Enhancing of [125I]RTI-55 binding to recombinant human SERT expressed in HEK293 cell membranes preincubated for 10 mins followed by radioligand addition measured after 90 mins by micro beta scintillation counting analysis
[7] = target: T2, Sodium-dependent dopamine transporter; assay: Inhibition of recombinant human DAT expressed in HEK293 cell […] as reduction in [3H]-DA uptake incubated for 22 mins by micro beta scintillation counting analysis
[8] = target: T3, Sodium-dependent serotonin transporter; assay: Enhancing of [3H]mazindol binding to recombinant human SERT expressed in HEK293 cell membranes preincubated for 10 mins followed by radioligand addition measured after 90 mins by micro beta scintillation counting analysis
Target sequence in this assay (P31645 whole entry): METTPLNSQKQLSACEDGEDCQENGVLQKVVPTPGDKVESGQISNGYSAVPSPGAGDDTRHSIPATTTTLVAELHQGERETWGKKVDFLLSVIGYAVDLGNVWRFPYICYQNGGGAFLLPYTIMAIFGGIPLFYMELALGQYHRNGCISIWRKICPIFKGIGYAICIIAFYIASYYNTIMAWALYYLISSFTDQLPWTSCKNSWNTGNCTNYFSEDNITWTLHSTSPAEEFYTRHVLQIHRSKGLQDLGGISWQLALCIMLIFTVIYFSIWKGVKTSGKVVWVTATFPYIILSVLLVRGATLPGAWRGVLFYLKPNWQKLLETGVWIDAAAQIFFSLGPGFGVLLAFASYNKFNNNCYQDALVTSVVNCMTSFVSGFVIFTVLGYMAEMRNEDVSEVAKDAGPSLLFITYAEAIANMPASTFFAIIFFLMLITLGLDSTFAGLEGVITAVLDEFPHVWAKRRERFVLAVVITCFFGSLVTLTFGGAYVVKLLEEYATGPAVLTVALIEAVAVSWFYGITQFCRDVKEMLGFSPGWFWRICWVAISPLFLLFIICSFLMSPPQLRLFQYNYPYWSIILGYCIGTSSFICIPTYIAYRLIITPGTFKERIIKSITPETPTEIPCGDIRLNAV

[9] = target: T2, Sodium-dependent dopamine transporter; assay: Inhibition of [3H]WIN35,428 binding to recombinant human DAT expressed in HEK293 cell membranes at 10 uM pre-incubated for 10 mins before radioligand addition and measured 90 mins after radioligand addition by micro beta scintillation counting analysis relative to control
[10] = target: T4, Alpha-1D adrenergic receptor (Homo sapiens, UniProt P25100); assay: Displacement of [3H]Prazosin from human adrenergic alpha1D receptor
T4 sequence (P25100 whole entry): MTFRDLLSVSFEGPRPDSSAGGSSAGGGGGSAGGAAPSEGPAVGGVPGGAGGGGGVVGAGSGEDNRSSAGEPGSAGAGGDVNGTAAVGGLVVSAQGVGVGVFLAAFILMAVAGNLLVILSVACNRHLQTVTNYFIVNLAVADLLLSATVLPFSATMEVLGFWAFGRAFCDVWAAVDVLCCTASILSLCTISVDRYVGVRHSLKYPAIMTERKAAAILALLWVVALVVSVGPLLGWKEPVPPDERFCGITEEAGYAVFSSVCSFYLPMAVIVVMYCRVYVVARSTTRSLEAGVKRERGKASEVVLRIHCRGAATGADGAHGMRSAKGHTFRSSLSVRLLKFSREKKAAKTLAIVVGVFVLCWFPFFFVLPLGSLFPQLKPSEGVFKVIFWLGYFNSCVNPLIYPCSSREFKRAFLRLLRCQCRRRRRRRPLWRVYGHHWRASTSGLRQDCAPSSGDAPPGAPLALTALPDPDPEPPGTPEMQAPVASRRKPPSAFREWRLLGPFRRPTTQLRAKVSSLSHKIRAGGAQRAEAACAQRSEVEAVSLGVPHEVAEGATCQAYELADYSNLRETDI

[11] = target: T5, Alpha-2C adrenergic receptor (Homo sapiens, UniProt P18825); assay: Displacement of [3H]Rauwolscine from human adrenergic alpha2C receptor
T5 sequence (P18825 whole entry): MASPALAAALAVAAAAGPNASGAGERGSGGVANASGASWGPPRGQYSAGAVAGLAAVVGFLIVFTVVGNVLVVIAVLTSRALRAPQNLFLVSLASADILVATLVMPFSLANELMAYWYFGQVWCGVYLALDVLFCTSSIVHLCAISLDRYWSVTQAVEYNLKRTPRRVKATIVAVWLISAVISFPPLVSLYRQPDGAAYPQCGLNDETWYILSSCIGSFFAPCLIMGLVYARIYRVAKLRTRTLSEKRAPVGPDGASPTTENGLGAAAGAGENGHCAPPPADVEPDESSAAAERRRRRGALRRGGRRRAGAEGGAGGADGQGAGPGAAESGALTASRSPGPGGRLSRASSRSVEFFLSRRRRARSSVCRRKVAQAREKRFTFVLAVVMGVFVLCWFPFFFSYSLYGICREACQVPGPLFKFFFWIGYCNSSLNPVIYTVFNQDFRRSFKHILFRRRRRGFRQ

[12] = target: T6, 5-hydroxytryptamine receptor 2C (Homo sapiens, UniProt P28335); assay: Displacement of [3H]Mesulergine from human 5-HT2C receptor
T6 sequence (P28335 whole entry): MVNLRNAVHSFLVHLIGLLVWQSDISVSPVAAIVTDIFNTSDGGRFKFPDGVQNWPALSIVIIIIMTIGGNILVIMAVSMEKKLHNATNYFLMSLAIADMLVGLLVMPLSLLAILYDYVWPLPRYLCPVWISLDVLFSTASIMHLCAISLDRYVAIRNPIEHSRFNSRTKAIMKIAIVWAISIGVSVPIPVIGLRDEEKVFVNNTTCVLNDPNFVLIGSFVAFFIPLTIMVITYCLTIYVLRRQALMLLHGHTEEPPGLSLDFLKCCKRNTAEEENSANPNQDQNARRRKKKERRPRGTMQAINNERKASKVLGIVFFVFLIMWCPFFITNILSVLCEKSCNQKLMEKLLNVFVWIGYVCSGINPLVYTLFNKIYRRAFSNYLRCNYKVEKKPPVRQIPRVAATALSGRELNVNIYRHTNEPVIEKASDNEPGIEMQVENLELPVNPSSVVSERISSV

Sequence of Alpha-2B adrenergic receptor (P18089 whole entry): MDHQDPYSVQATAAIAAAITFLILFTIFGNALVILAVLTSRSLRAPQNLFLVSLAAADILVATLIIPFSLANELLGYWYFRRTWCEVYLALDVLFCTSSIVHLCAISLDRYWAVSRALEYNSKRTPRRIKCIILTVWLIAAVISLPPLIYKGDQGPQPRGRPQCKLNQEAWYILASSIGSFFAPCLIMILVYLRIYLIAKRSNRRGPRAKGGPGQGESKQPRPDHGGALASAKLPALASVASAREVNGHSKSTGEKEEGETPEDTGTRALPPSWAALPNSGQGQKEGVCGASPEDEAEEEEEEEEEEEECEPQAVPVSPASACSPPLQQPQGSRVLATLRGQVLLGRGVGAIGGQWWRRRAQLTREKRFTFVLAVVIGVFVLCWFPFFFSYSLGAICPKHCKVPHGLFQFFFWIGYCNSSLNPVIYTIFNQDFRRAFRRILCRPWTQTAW

With `CNc1nc(C#Cc2ccc(Cl)s2)nc2c1ncn2[C@@H]1O[C@H](C(=O)OC)[C@@H](O)[C@H]1O` the Ki [1] was 5 to 10 µM, the Activity [2] was “inactive” and the Ki [3] was > 10 µM. It also gave an Activity [4] of 312%, an EC50 ([4]; read-out: EC50) of 0.127 µM and an Activity [5] of 269%. For the same molecule, the EC50 ([5]; read-out: EC50) was 0.86 µM, the Activity [6] was “inactive” and the EC50 ([6]; read-out: EC50) was > 10 µM. The IC50 [7] was 0.396 µM, the EC50 [8] was > 10 µM and the inhibition [9] was “inactive”. The Ki [10] was > 10 µM, the Ki [11] was > 10 µM and the Ki [12] was 3.24 µM.
